These results are taken from publication PMC6147567 (Molecules : A Journal of Synthetic Chemistry and Natural …, 2005).

SMILES strings stand for the structures.

Test [1] concerns the target xanthine oxidase (Xox) from buttermilk (Bos taurus, UniProt P80457). Briefly: Inhibition of xanthine oxidase, hypoxanthine oxidation test. Type of test: biochemical. The note with it: for inhibition of Xox (in words): Xox from buttermilk. A digest of the protocol:
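Buttermilk enzyme assayed by hypoxanthine oxidation at 48–150 μM substrate in 50 mM phosphate, pH 7.0, 25 °C. Product formation was followed at 300 nm in a thermostatted spectrophotometer. Inhibitor concentrations were set spectrophotometrically from absorption data and reached up to ~300 μM. IC50 was obtained at more than one hypoxanthine level, and 'no inhibition' means none detected up to 300 μM.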

In test [2] the target is T1, rabbit muscle guanine deaminase (GDA) (Oryctolagus cuniculus, UniProt G1T386).
T1 sequence (G1T386 1-454): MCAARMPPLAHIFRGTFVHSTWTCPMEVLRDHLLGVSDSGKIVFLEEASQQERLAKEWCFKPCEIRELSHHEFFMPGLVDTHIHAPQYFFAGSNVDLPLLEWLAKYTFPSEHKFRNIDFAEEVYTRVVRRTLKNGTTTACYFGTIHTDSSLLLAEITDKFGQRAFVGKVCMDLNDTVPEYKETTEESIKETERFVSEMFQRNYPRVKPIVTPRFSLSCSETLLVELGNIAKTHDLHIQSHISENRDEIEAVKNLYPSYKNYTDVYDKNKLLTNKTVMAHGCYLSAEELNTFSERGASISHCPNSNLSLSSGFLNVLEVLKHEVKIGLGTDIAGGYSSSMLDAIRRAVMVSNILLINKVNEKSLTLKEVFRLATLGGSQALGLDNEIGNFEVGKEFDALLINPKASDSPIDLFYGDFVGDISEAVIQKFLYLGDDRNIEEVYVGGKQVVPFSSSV
Briefly: Guanine deaminase assay with 8-azaguanine as substrate. In kind it is biochemical. The note with it: concentrations up to 150 μM, 50 mM phosphate pH 6.1, 25 °C. In a few lines:
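Commercial guanine deaminase, assayed at pH 6.1 with ~50 μM 8-azaguanine as substrate. Reaction followed at 265 nm in a thermostatted UV spectrophotometer; default temperature for the work was 25 °C. Test compound concentrations were determined spectrophotometrically from absorption data and ranged up to ~300 μM.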

The subject of a further test is xanthine oxidase (Xox). The note with it: cited from earlier work.

Chain of xanthine oxidase (Xox) from buttermilk (P80457 whole entry): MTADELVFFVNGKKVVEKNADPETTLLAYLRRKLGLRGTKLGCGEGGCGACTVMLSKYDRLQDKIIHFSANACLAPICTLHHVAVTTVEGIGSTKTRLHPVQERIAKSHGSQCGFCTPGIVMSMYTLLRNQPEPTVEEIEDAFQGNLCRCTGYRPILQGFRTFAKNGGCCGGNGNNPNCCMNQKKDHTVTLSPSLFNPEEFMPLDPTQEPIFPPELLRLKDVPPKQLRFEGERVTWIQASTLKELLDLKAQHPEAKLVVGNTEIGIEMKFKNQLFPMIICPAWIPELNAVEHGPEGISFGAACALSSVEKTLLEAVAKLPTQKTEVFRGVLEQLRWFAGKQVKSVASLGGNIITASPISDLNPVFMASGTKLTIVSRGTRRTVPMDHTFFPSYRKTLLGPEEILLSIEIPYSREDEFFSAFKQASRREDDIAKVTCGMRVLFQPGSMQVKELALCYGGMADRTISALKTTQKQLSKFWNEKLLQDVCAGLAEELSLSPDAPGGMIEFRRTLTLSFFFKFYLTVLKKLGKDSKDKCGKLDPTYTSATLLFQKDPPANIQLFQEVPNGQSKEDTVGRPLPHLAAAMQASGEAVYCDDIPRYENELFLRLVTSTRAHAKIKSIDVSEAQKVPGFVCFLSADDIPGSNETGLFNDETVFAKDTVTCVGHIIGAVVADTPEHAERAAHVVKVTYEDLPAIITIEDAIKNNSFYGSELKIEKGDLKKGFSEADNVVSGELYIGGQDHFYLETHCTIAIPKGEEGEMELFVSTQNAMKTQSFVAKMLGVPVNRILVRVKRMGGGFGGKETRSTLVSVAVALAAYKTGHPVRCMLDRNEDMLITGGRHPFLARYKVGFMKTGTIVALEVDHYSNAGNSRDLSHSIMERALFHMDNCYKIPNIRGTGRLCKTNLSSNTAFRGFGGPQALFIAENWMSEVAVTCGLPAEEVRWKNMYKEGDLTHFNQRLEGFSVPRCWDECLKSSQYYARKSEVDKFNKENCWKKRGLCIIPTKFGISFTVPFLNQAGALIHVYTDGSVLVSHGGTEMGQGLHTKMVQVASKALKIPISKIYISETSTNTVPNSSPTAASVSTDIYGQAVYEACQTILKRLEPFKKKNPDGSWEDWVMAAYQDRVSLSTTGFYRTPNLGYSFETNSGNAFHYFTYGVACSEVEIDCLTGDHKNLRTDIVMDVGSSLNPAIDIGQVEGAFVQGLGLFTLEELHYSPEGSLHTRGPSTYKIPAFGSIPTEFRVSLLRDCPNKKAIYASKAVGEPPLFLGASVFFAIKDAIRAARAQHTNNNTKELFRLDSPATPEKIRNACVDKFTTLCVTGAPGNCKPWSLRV

Regarding `CSc1nnc2[nH]nc(C)c2n1` [Compound 1, 3-Methyl-5-methylsulfanyl-1H-pyrazolo[4,3-e][1,2,4]triazine], in test [1], the IC50 (as a rule, the point on the concentration scale where inhibition reaches its midpoint) was roughly 300 µM and the “inhibition of Xox (in words)” value is recorded as “moderate inhibitory activity”. For the same compound, in test [1] (listed as S-methyl derivative), the “inhibition of Xox (in words)” value is recorded as “detectable inhibition”.

In test [1], `Cc1n[nH]c2nnc(N)nc12` [Compound 4, 5-Amino-3-methyl-1H-pyrazolo[4,3-e][1,2,4]triazine] came in with a half-inhibitory concentration (IC50) greater than 300 µM. Further, in test [2], the “activity as a substrate of GDA” value is on record as “did not show any activity” and the “activity as an inhibitor of GDA” value is recorded as “did not show any activity”.

For `Cc1n[nH]c2nncnc12` [Compound 7, 3-Methyl-1H-pyrazolo[4,3-e][1,2,4]triazine], the “inhibition of Xox (in words)” value in test [1] is listed as “Only weak inhibition”; in test [1] (listed as 3-methyl-7-azapyrazolo[4,3-d]pyrimidine), “detectable inhibition”.

For the compound `Cc1nn(C)c2nncnc12` [Compound 8, 1,3-dimethyl-1H-pyrazolo[4,3-e][1,2,4]triazine], the IC50 in test [1] is greater than 300 µM.

Regarding `Oc1ncnc2[nH]ncc12` [allopurinol], the “inhibition of xanthine oxidase (in words)” value in the test with xanthine oxidase (Xox) was “strong inhibitors”.
